Screening results (PubChem BioAssay)
An excerpt weighted towards active compounds, which were near 4.6% of everything screened.
CHO parental Ca = signal in parental CHO cells, OX1R antagonist counter-screen | 0.63% of 330,000 active | inhibition, % at 5.6 µM | parental CHO-K1, ATP-induced calcium, Fluo-8 fluorescence;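 active means inhibition above that plate's mean sample inhibition plus 3 SD, cut at about 26% in these data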
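Material: Parental CHO cells | Reagent: ATP | Compound dosing: Single nominal dose of 5.6 µM per compound | Detection: Intracellular calcium via Fluo-8 no-wash fluorescent dye | Read-out: % inhibition of ATP-induced calcium mobilization | Benchmarks: Low control ATP plus DMSO, high control DMSO only | Replicates: Singlicate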
TAAR1 ag = agonists of human TAAR1; Q96RJ0; CHO RD-HGA16 TAAR1, Fluo-8 calcium fluorescence; vehicle wells 0%, saturating PEA agonist 100%; activation, % at 3 µM; 0.99% of 360,000 active;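 active means activation above the mean activation of all test compounds in the run plus 3 SD, cut at about 38% in these data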
Target sequence (Q96RJ0 whole entry, looked up): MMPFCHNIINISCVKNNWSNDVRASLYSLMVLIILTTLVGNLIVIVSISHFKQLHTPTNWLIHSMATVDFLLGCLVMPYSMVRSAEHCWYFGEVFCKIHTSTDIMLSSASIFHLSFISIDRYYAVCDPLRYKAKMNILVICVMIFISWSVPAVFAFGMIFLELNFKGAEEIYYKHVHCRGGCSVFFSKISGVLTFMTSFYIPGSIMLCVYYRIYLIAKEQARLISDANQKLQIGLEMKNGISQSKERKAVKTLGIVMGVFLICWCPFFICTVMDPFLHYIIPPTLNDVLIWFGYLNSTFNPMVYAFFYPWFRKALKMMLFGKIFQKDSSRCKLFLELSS
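Assay system: CHO-derived RD-HGA16 cells with stable Gα16 and human TAAR1; timing: 17-24 h seeding, 75 min 37 °C dye, 30 min RT; read-out: % activation from peak over basal fluorescence ratio, DMSO-to-PEA scaled; measured by: kinetic Fluo-8 calcium fluorescence; benchmarks: low control DMSO, high control PEA (EC100); doses: 3 µM single concentration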
GPR7 antagonist = antagonists of human GPR7 (neuropeptides B/W receptor 1) | P48145 | 1.1% of 290,000 active | inhibition, % at 4.4 µM | GPR7-expressing cells, fluorescence antagonist assay; in the data active means inhibition above about 16%, passing the limit was not always enough;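 further: cells stimulated with the agonist NPW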
OX1R antag-1 = human HCRTR1 antagonism; 0.43% of 330,000 active; CHO/OX1R cells, Fluo-8 calcium fluorescence, orexin A; O43613; inhibition, % at 5 µM;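 active means inhibition above its plate's threshold, mean inhibition of all tested compounds on the plate plus 3 SD, cut at about 37% in these data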
OX1R antag-2 = OX1R (human) antagonism. OX1R-expressing cells, FRET antagonist read-out. AID 485270. inhibition, % at 6.6 µM. 1.8% of 330,000 active; in the data active means inhibition mostly above about 38%, no sharp cut-off; inactive means mostly below about 40%
TAAR1 antag = antagonists of human TAAR1. Q96RJ0. CHO RD-HGA16 TAAR1, Fluo-8 calcium fluorescence, antagonist. inhibition, % at 3 µM. 1.5% of 360,000 active;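 active means inhibition above a per-plate cutoff, the mean inhibition of test compounds on that plate plus 3 SD, cut at about 49% in these data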
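test system = CHO RD-HGA16 cells bearing hTAAR1 | replication = singlicate | controls = DMSO-only wells and EC80 β-PEA-stimulated wells | reagent = EC80 β-phenethylamine stimulus | read-out basis = percent inhibition of PEA-evoked calcium signal, max/basal emission ratio | schedule = seeding 17-24 h prior, 75-min 37 °C, 30-min RT dye loading | signal = kinetic Fluo-8 calcium fluorescence measurement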
TAAR1 ag confirm = human TAAR1 agonism, confirmed | shares compounds with TAAR1 ag | CHO RD-HGA16 TAAR1, Fluo-8 calcium fluorescence; scaled: DMSO 0%, maximal phenethylamine 100% | activation, % at 3 µM | 82% of 2,400 active | AID 651783;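 active means activation above a cutoff set at the run's mean compound activation plus 3 SD, cut at about 39% in these data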
Ga16 nonsel ag = nonselective agonist in parental cells, TAAR1 agonist counter-screen; shares compounds with TAAR1 ag; CHO-Ga16 parental, Fluo-8 calcium fluorescence; normalized to maximal ATP response, DMSO zero; activation, % at 3 µM; 50% of 2,400 active; AID 651787;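 active means activation above the run cutoff, the mean activation over all tested wells plus 3 SD, cut at about 12% in these data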
TAAR1 desensitize = TAAR1 response desensitization, agonist counter-screen; shares compounds with TAAR1 ag; CHO RD-HGA16 hTAAR1, Fluo-8 calcium, beta-PEA response inhibition; inhibition, % at 3 µM; 46% of 2,400 active; AID 651951;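 active means inhibition above the run cutoff, the mean inhibition of all test compounds plus 3 SD, cut at about 49% in these data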;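 further: beta-PEA stimulus applied at its EC80; loss of beta-PEA calcium signal after compound pretreatment read as receptor desensitization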
Ga16 nonsel ant = nonselective Ga16 antagonist in TAAR1 agonist counter-screen. shares compounds with TAAR1 ag. CHO-Ga16 ATP-induced calcium, Fluo-8 fluorescence. inhibition, % at 3 µM. 39% of 2,400 active. AID 651952;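 active means inhibition above the plate's mean compound inhibition plus 3 SD, computed per plate, cut at about 22% in these data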
Of the large screens only hits and unclear results are named; the others gave an inactive call (follow-up assays come after a bar, where shown).

O=C1c2ccccc2NC(c2ccc(F)cc2)N1Cc1ccccc1 (stereo not given)	none
COc1ccc(NC(=O)C(=O)NCCN2CCN(C(=O)c3ccco3)CC2)cc1	none
N#CCc1ccc(NS(=O)(=O)c2ccc(C3CCCCC3)cc2)cc1	CHO parental Ca 67.7, TAAR1 ag 51.3, TAAR1 antag 51.0 | TAAR1 ag confirm 50.8 | Ga16 nonsel ag 23.6 | TAAR1 desensitize inactive | Ga16 nonsel ant 34.1
COc1cccc(OC)c1C(=O)Nc1ccc2c3c(cccc13)CC2	none
N#Cc1cccc(NC(=O)CSc2ccc3c4c(cccc24)C(=O)c2ccccc2-3)c1	CHO parental Ca 59, TAAR1 ag 86, OX1R antag-1 75, TAAR1 antag 87 | TAAR1 ag confirm 47 | Ga16 nonsel ag 57 | TAAR1 desensitize 73 | Ga16 nonsel ant 77
FC(F)(F)c1cc(CCN2CCNC[C@H]2Cc2cccc3ccccc23)cc(C(F)(F)F)c1	TAAR1 ag 84, TAAR1 antag 95 (no result: GPR7 antagonist) | TAAR1 ag confirm 51 | Ga16 nonsel ag 28 | TAAR1 desensitize inactive | Ga16 nonsel ant 40
CCCCN1C(=O)C(CC(=O)NC(c2ccccc2)c2ccccc2)CC(C(=O)N(C(C)C)C(C)C)=C1C (stereo not given)	none (no result: CHO parental Ca, GPR7 antagonist, OX1R antag-1, OX1R antag-2)
CN(C)S(=O)(=O)c1cccc(-n2sc3ccccc3c2=O)c1	TAAR1 ag 64 | TAAR1 ag confirm 50 | Ga16 nonsel ag 34 | TAAR1 desensitize inactive | Ga16 nonsel ant 22
CCOC(=O)CNC(=O)N1CCCC(CCC(=O)NCc2ccc(F)c(F)c2)C1 (stereo not given)	none
C/C=C1\NC(=O)[C@H](CC(N)=O)N(C)C(=O)C([C@@H](C)O)NC(=O)C(CCCc2ccc(OC)cc2)NC(=O)[C@H](C(C)C)NC(=O)/C(=C\C)NC(=O)[C@H](O)[C@@H](C[C@@H](O)CCCCCCC)NC(=O)[C@H](C)NC(=O)CN(C)C(=O)[C@H](CCC(N)=O)NC1=O (stereo not given in full)	none (no result: CHO parental Ca, GPR7 antagonist, OX1R antag-1, OX1R antag-2)
CCOc1ccc(-c2cc(N)n(S(=O)(=O)c3ccc(OC)c(OC)c3)n2)cc1	none
COc1cccc(-c2nc(CS(=O)CC(=O)NCCc3ccccc3)c(C)o2)c1 (stereo not given)	TAAR1 ag 49 | TAAR1 ag confirm 52 | Ga16 nonsel ag inactive | TAAR1 desensitize inactive | Ga16 nonsel ant inactive
COc1ccc(N=Cc2sc(O)c3ccccc23)cc1	CHO parental Ca 46, TAAR1 ag 84, OX1R antag-1 67, TAAR1 antag 64 | TAAR1 ag confirm 46 | Ga16 nonsel ag 72 | TAAR1 desensitize 53 | Ga16 nonsel ant 69
CN(C(=O)c1ccccc1Cl)c1ccccc1C(=O)NCCc1ccccc1	none
COCCCNC(=O)c1cc2cc3cc(OC)ccc3nc2o1	none
Cn1nc(C(=O)NCc2ccccc2)c2c1-c1ccccc1S(=O)(=O)C2	none
Fc1c(F)c(C(F)(F)F)c(F)c(F)c1N/N=C\c1cccs1	TAAR1 ag 92.3, TAAR1 antag 75.5 | TAAR1 ag confirm 70.1 | Ga16 nonsel ag 86.0 | TAAR1 desensitize 70.7 | Ga16 nonsel ant 79.6
OC(CNCCc1ccc(Cl)cc1)COCc1ccco1 (stereo not given)	TAAR1 ag 56 | TAAR1 ag confirm 67 | Ga16 nonsel ag inactive | TAAR1 desensitize inactive | Ga16 nonsel ant inactive
CCOc1ccc(CC(=NCCc2ccccc2)C2=C(O)CC(C)(C)CC2=O)cc1OCC	TAAR1 ag 81, TAAR1 antag 87 | TAAR1 ag confirm 88 | Ga16 nonsel ag inactive | TAAR1 desensitize 79 | Ga16 nonsel ant inactive
Cc1cc(Nc2ccccc2)nc(NCc2ccccc2)n1	TAAR1 ag 56, GPR7 antagonist 37 | TAAR1 ag confirm 76 | Ga16 nonsel ag 36 | TAAR1 desensitize 53 | Ga16 nonsel ant 37
CN(CCc1ccccc1)C(C(=O)Nc1ccc2c(c1)OCCO2)c1ccnc2ccccc12 (stereo not given)	TAAR1 ag 61, TAAR1 antag 53 (no result: CHO parental Ca, GPR7 antagonist, OX1R antag-1, OX1R antag-2) | TAAR1 ag confirm 78 | Ga16 nonsel ag inactive | TAAR1 desensitize inactive | Ga16 nonsel ant inactive
